Test results published in ChEMBL document CHEMBL5143731, “N-Acylamino Saccharin as an Emerging Cysteine-Directed Covalent Warhead and Its Application in the Identification of Novel FBPase Inhibitors toward Glucose Reduction” (J Med Chem, 2022).
Active and inactive are the calls of the source. No cut-off for these calls is given here.

How the values were obtained:
[1] = biological target: T1, Fructose-1,6-bisphosphatase 1 (Homo sapiens, UniProt P09467); assay: Inhibition of human FBPase expressed Escherichia coli BL21 in by malachite green dye based spectrophotometry
T1 sequence (P09467 whole entry): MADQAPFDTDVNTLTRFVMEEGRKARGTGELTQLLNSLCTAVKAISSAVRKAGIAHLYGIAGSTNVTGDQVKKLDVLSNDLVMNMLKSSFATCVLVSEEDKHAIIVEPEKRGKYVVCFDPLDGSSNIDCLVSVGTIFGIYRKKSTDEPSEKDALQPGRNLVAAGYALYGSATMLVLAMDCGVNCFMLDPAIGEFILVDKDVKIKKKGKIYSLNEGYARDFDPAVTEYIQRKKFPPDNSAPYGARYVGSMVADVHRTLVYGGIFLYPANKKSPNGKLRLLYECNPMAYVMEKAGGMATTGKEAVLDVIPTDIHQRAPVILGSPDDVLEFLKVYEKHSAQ
Procedure, shortened: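 His-tagged human liver FBPase expressed in E. coli BL21(DE3) and purified by Ni affinity. Phosphate released from FBP complexed with ammonium molybdate/malachite green and read at 620 nm against a KH2PO4 standard curve (2−60 μM). Initial rates at saturating substrate, fixed effector and varied inhibitor fitted to the Hill equation for IC50.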

[2] = organism: Homo sapiens; assay: Selectivity ratio of IC50 for human FBPase to IC50 for recombinant ALDOB (unknown origin)
Procedure, shortened: (§1)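 Aldolase (ALDOA/B/C) IC50 by NADH-coupled assay: enzyme plus serial compound dilutions, 0.41 mM NADH and TPI in 0.1 M Tris pH 7.4/0.2 M K-acetate, 3 min at 37 °C. Started with FBP and […], A340 read every 30 s for 6 min. Ratios against the FBPase IC50 from malachite green phosphate assay (620 nm).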

[3] = organism: Homo sapiens; assay: Selectivity ratio of IC50 for human FBPase to IC50 for recombinant ALDOA (unknown origin); procedure, shortened: as §1
[4] = biological target: T2, Tyrosine-protein kinase JAK3 (Homo sapiens) (UniProt P52333); assay: Inhibition of JAK3 (unknown origin) at 300 uM measured after 40 mins in presence of ATP by luminescence assay relative to control
T2 sequence (whole entry): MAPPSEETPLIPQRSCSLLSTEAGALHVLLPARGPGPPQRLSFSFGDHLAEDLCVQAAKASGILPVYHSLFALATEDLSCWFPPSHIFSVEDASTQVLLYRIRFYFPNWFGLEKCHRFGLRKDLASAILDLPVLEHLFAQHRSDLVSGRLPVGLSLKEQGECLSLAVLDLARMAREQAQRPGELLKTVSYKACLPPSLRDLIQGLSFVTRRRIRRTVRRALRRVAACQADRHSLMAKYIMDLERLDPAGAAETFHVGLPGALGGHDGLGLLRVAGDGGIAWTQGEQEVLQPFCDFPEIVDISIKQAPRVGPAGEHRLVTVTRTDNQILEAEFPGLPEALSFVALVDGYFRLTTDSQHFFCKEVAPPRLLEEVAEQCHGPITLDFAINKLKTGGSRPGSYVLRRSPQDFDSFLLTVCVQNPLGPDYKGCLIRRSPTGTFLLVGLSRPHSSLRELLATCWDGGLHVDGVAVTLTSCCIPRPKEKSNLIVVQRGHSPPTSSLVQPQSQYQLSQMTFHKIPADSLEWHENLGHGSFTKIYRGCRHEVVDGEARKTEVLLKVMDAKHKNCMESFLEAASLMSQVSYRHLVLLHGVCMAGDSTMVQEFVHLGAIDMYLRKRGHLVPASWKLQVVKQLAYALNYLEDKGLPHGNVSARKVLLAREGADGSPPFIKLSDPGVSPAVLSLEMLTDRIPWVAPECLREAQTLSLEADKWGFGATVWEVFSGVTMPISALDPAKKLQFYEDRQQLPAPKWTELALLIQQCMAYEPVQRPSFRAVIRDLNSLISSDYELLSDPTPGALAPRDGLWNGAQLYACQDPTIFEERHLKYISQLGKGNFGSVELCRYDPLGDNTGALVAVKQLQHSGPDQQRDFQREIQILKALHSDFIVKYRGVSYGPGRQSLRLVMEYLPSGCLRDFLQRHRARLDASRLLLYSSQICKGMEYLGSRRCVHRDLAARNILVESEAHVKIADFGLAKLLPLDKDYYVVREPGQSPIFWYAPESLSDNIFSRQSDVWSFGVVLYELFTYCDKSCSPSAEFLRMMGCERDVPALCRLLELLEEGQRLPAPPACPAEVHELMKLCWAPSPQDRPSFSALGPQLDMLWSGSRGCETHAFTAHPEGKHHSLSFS
Procedure, shortened: (§2)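 Kinase reaction (50 μL): 40 mM Tris pH 7.4, 10 mM MgCl2, 0.1 mg/mL BSA, 1 mM DTT, 10 μM ATP, kinase and substrate, with 1% final DMSO. Run 40 min at 30 °C. Residual ATP read by Kinase-Glo Plus luminescence, inversely related to kinase activity.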

[5] = tested on: Mus musculus; assay: Hypoglycemic activity in 12 hrs fasted ICR mouse assessed as reduction in blood glucose AUC (0 to 2 hrs) at 30 mg/kg, ip measured after 2 hrs; type: functional; parameters: scale not given: the % may be the effect or the level left
Procedure, shortened: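 OGTT: 12 h-fasted ICR mice (n = 6 per group) dosed ip (10 or 30 mg/kg in 10% ricinus oil/water), with vehicle and metformin 250 mg/kg controls, 1 h before oral glucose 2 g/kg. Tail blood glucose by glucometer at 0, 0.25, 0.5, 1, 1.5 and 2 h; AUC 0−2 h computed. Food withheld.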

[6] = organism: Homo sapiens; assay: Selectivity ratio of IC50 for human FBPase to IC50 for recombinant ALDOC (unknown origin); procedure, shortened: as §1
[7] = biological target: T3, Fructose-1,6-bisphosphatase 1 (Homo sapiens) (UniProt P09467); assay: Inhibition of human FBPase in ICR mouse serum starved primary hepatocytes assessed as glucose lowering effect; type: cell-based; conditions: Hepatocyte, dose 50-300 µM
T3 sequence (whole entry): T1 sequence (P09467 whole entry)
Procedure, shortened: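 Primary mouse hepatocytes serum-starved overnight, then exposed in DMEM for 6 h to test compounds (50−300 μM), metformin 1 mM or saccharin 50 or 100 μM. Gluconeogenesis assessed as glucose in the culture medium. Mean ± SEM reported, Student's t-test versus vehicle.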

[8] = tested on: Mus musculus; assay: Hypoglycemic activity in ICR mouse assessed as improvement in glucose tolerance at 10 to 30 mg/kg, ip administered 1 hr prior to oral glucose at 2 g/kg and measured after 0.25 hr by OGTT; conditions: dose 10-30 mg/kg
[9] = biological target: Tyrosine-protein kinase BTK (Homo sapiens) (UniProt Q06187); assay: Inhibition of BTK (unknown origin) at 300 uM measured after 40 mins in presence of ATP by luminescence assay relative to control; procedure, shortened: as §2
Tyrosine-protein kinase BTK (Homo sapiens), sequence (Q06187 whole entry): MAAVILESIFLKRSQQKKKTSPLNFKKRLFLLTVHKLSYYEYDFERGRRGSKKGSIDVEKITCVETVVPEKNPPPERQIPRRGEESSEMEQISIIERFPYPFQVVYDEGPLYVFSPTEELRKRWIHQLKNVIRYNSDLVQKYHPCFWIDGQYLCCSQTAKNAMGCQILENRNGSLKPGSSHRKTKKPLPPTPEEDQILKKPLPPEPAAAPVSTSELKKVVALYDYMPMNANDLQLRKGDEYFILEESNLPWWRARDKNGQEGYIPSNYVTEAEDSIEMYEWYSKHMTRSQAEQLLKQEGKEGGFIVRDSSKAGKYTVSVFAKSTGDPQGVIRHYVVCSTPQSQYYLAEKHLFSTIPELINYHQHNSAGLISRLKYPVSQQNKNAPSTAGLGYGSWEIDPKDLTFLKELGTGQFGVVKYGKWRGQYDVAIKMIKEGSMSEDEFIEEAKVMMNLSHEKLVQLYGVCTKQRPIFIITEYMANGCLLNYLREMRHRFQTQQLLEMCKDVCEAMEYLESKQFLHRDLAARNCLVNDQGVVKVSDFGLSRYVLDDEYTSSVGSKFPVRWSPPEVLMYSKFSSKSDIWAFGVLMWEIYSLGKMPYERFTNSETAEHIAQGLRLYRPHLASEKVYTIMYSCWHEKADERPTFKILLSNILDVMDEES

[10] = tested on: Mus musculus; assay: Hypoglycemic activity in ICR mouse assessed as glucose lowering effect at 30 mg/kg, ip measured after 2 to 6 hrs; type: functional, organism-based; conditions: time 2-6 hrs
Procedure, shortened: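 Fasted (12 h) male ICR mice received one intraperitoneal dose in 10% ricinus oil/water vehicle; metformin 250 mg/kg served as control. Food was withheld. Tail blood glucose was read by glucometer at 0, 1, 2, 4 and 6 h.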

IC50 [1]: 3.4 µM
Ratio IC50 [2]: > 25
Ratio IC50 [3]: > 25
inhibition [4]: < 50%
Ratio IC50 [6]: > 25
inhibition [7]: Active
inhibition [9]: < 50%
Structure (SMILES): O=C(NCc1ccccc1)N1C(=O)c2ccccc2S1(=O)=O
Activity [5]: 17.7%
Activity [8]: Active
Activity [10]: Active
